Experimental findings from ChEMBL document CHEMBL4477171, “Identification of PTP1B and α-Glucosidase Inhibitory Serrulatanes from Eremophila spp. by Combined use of Dual High-Resolution PTP1B and α-Glucosidase Inhibition Profiling and HPLC-HRMS-SPE-NMR” (J Nat Prod, 2016) are described below.

The source made the active and inactive calls. The calls are words filed in the database; no cut-off is given here.

What is called IC50 is the concentration at which inhibition is half-maximal.

In one assay the target is T1, Tyrosine-protein phosphatase non-receptor type 1 (Homo sapiens, UniProt P18031).
T1 sequence (P18031 whole entry): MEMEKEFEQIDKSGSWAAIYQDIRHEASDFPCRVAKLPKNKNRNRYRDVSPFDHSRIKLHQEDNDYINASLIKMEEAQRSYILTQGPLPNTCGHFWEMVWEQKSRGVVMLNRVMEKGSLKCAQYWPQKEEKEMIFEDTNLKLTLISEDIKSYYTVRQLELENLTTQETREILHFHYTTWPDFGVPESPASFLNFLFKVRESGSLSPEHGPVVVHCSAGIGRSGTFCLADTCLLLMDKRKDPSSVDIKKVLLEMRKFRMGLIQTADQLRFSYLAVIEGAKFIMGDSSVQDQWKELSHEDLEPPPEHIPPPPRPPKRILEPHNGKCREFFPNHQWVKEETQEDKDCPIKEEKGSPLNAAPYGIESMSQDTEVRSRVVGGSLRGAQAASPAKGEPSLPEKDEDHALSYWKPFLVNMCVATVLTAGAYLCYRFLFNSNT
Briefly: (§1) Inhibition of recombinant human PTP1B preincubated for 10 mins followed by protein addition using pNPP substrate. In a few lines: (§2)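 Compounds were dissolved in MeOH as dilution series, dispensed in triplicate and dried. Residues were taken up in DMSO in 50 mM Tris/50 mM bis-Tris buffer with 100 mM NaCl, pH 7.0, at 25 °C. Final conditions were 10% DMSO, 1 mM EDTA, 0.5 mM pNPP and 2 mM DTT. After a 10 min preincubation, recombinant human PTP1B (0.05 μg/well) was added to start the reaction. A405 was read every 30 s for 10 min. Inhibition was calculated from the rate slope against the blank, and IC50 from dose–response curves.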
As to `C[C@H](CCC[C@H](C)[C@@H]1CC[C@@H](C)c2c(O)cc(C(=O)O)cc21)COC(=O)/C=C/c1ccccc1`, the 50% inhibitory concentration (IC50) was found to be 6.27 µM.
Same read-out and setting: the result for `C[C@@H](CO)CCC[C@H](C)[C@@H]1CC[C@@H](C)c2c1cc(C(=O)O)c(O)c2O` reads 1260 µM.
The same measure, in the same setting: in the case of `CC(C)CC(=O)OC[C@H](C)CCC[C@H](C)[C@@H]1CC[C@@H](C)c2c1cc(C(=O)O)c(O)c2O` it was 3.44 µM.
Turning to `CCCC(=O)OC[C@H](C)CCC[C@H](C)[C@@H]1CC[C@@H](C)c2c1cc(C(=O)O)c(O)c2O`, the half-maximal inhibitory concentration (IC50) was determined as 7.67 µM.

For a further assay, the target named is T2, Tyrosine-protein phosphatase non-receptor type 1 (Homo sapiens) (UniProt P18031).
T2 sequence (whole entry): T1 sequence (P18031 whole entry)
The description is as §1. In a few lines: as §2
With `COc1cc(/C=C/C(=O)OC[C@H](C)CCC[C@H](C)[C@@H]2CC[C@@H](C)c3c2cc(C(=O)O)c(O)c3O)ccc1O`, the inhibition result is “Active”.
Turning to `C[C@H](CCC[C@H](C)[C@@H]1CC[C@@H](C)c2c1cc(C(=O)O)c(O)c2O)COC(=O)/C=C/c1ccc(O)c(O)c1`, the inhibition entry is “Active”.
The same measure, in the same setting: the result for `CC(C)=CCC(=O)OC[C@H](C)CCC[C@H](C)[C@@H]1CC[C@@H](C)c2c(O)cc(C(=O)O)cc21` reads “Active”.
The same measure, in the same setting: in the case of `C[C@H](CCC[C@H](C)[C@@H]1CC[C@@H](C)c2c(O)cc(C(=O)O)cc21)COC(=O)CCc1ccccc1` it was “Active”; in that of `CC(C)=CCC[C@H](C)[C@@H]1CC[C@@H](C)c2c1cc(C(=O)O)c(O)c2O`, “Active”.

The target in the next assay is T1, Tyrosine-protein phosphatase non-receptor type 1. Briefly: Inhibition of GST-tagged human PTP1B expressed in Escherichia coli using pNPP substrate assessed as reduction in p-nitrophenol release. In a few lines:
as §2
In the case of `O=C1c2c(O)cc(O)c3c2[C@@H]2[C@@H](c4ccccc4O[C@H]2c2cccc(O)c2-3)[C@H]1O` [OHIOENSIN G], the half-maximal inhibitory concentration (IC50) lay within 3.5 to 7.6 µM.
The same measure, in the same setting: in the case of `C=C1CC[C@@H]2[C@H]1[C@H]1[C@@H](C(C)CC(=O)C=C(C)C)CC[C@]12C` (stereo partly specified) it was 5.9 µM.
On the same count and under the same terms, the result for `O=C1C[C@@H]2c3ccccc3O[C@H]3c4cc(O)ccc4-c4c(O)cc(O)c1c4[C@H]23` [OHIOENSIN A] reads 3.5 to 7.6 µM; that for `COc1cc(O)c2c3c1-c1ccc(O)cc1[C@@H]1Oc4ccccc4[C@@H](CC2=O)[C@@H]31`, 3.5 to 7.6 µM.
On the same count and under the same terms, in the case of `CC1=CCC[C@H]2[C@@H](C)[C@@](C)(CC3=C(O)C(=O)C=C(CCCS(=O)(=O)O)C3=O)CC[C@]12C` it was 1.5 µM; in that of `C=C(CCC=C(C)C)[C@H]1CC[C@]2(C)CCCC(=C)[C@H]2C1` [LOBOPHYTUMIN C], 7.8 µM.
On to `OC[C@H]1O[C@@H](O[C@@H]2c3ccccc3[C@H](O)C[C@H]2O)[C@H](O)[C@@H](O)[C@@H]1O`, for which the concentration for half-maximal inhibition (IC50) came out at 5.5 µM.
As for `O=C1C[C@]2(O)c3ccccc3O[C@H]3c4cc(O)ccc4-c4c(O)cc(O)c1c4[C@@H]32` [OHIOENSIN F], the concentration for half-maximal inhibition (IC50) fell in the range of 3.5 to 7.6 µM.

The test system of another assay is Saccharomyces cerevisiae. Kind of assay: Inhibition of Saccharomyces cerevisiae alpha-glucosidase type-1 pre-incubated for 10 mins before pNPG substrate addition assessed as reduction in p-nitrophenol release. In a few lines: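 Dried residues were dissolved in 25% DMSO in 0.1 M phosphate buffer, pH 6.9, at 25 °C. α-Glucosidase was added to 0.25 U/mL final (6.25% DMSO final) and preincubated for 10 min. The reaction was started with pNPG (1.25 mM final). A405 was read every 30 s for 10 min, and inhibition was taken from the cleavage rate relative to the blank.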
Consider `C/C(C=O)=C\CC[C@H](C)[C@@H]1CC[C@@H](C)c2c(O)cc(C(=O)O)cc21`, for which the inhibition entry was “Active”.
On to `COc1cc(O)c2c(c1)O[C@H](c1ccc(O)cc1)CC2=O`, for which the inhibition result was “Active”.
The same measure, in the same setting: the result for `C/C(=C\CC[C@H](C)[C@@H]1CC[C@@H](C)c2c(O)cc(C(=O)O)cc21)CO` reads “Active”; that for `C[C@@H](CO)CCC[C@H](C)[C@@H]1CC[C@@H](C)c2c(O)cc(C(=O)O)cc21`, “Active”.
